Measured values published in ChEMBL document CHEMBL5712094, “The Gridlock transcriptional repressor impedes vertebrate heart regeneration by restricting expression of lysine methyltransferase” (2020).
Calls of active or inactive are those of the source. No cut-off for these calls is given here.

Experiments:
[1] = In vivo inhibition of Smyd2 KMT activity in Zebrafish assessed as decrease in cardiomyocyte proliferation at 10 uM by immunostaining analysis relative to control; format: functional; conditions: Danio rerio, Cardiac muscle cell
In short: (§1)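 Adult zebrafish (WT siblings or grl5nt−/− mutants) underwent ventricular apex resection. Bath treatment in aquarium water ran from 6 to 7 dpa, with 0.5‰ DMSO as the vehicle control. Hearts were fixed at 7 dpa in 4% PFA and cut as 10 µm cryosections. Sections were given antigen retrieval at 98°C for 20 min, then stained for PCNA and Mef2. For each heart, 4-6 sections with the largest injury were imaged with a 10× objective. PCNA+Mef2+/Mef2+ cells were counted in a fixed region around the injury, and the section values were averaged per heart. n=5-11 fish.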

[2] = test system: Cardiac Muscle Cell; assay: In vivo inhibition of Smyd2 KMT activity in grl5nt-/- mutant Zebrafish assessed as decrease in p-STAT3 level cardiomyocyte at 10 uM by immunostaining analysis; format: functional, cell-based; conditions: Danio rerio
In short: (§2)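 grl5nt−/− zebrafish underwent ventricular resection and were bath-treated in aquarium water from 6 to 7 dpa, with 0.5‰ DMSO as vehicle. Cryosections at 7 dpa were double-immunostained for P-Stat3 and Mef2. CMs with nuclear or perinuclear cytosolic P-Stat3 were counted in the injury border zone. n=4-6 fish; mean±s.e.m.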

[3] = test system: Cardiac Muscle Cell; assay: In vivo inhibition of Smyd2 KMT activity in grl5nt-/- mutant Zebrafish assessed as decrease in cardiomyocyte proliferation at 10 uM by immunostaining analysis; format: functional, cell-based; conditions: Danio rerio; in short: as §1
[4] = target: N-lysine methyltransferase SMYD2 (Homo sapiens) (UniProt Q9NRG4); assay: Inhibition of Smyd2 KMT activity in human HEK 293T cells co-transfected with Flag-STAT3 and HA-Smyd2b assessed as decrease in Stat3 phosphorylation at 15 to 25 uM for 6 hrs by Co-IP assay; format: cell-based; conditions: dose 15-25 µM
In short: (§3)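 HEK 293T cells were co-transfected with Flag-Stat3 and HA-Smyd2b. Compound was added at 15 or 25 µM for 6 h, or at 2.5 or 5 µM for 28 h, before harvest at 48 h post-transfection. Lysates were made in denaturing buffer with 1% SDS at 100°C for 20 min, then diluted to 0.1% SDS. Stat3 was immunoprecipitated with anti-Flag beads for 4 h. Blots were probed for methyl-lysine and P-Stat3, normalized to Flag-Stat3. n=3.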

[5] = target: N-lysine methyltransferase SMYD2 (Homo sapiens) (UniProt Q9NRG4); assay: Inhibition of Smyd2 KMT activity in human HEK 293T cells co-transfected with Flag-STAT3 and HA-Smyd2b assessed as decrease in Stat3 methylation at 15 to 25 uM for 6 hrs by Co-IP assay; format: cell-based; conditions: dose 15-25 µM; in short: as §3
[6] = In vivo inhibition of Smyd2 KMT activity in Zebrafish assessed as decrease in cardiomyocyte proliferation at 5 uM by immunostaining analysis relative to control; format: functional; conditions: Danio rerio, Cardiac muscle cell; in short: as §1
[7] = target: N-lysine methyltransferase SMYD2 (Homo sapiens) (UniProt Q9NRG4); assay: Inhibition of Smyd2 KMT activity in human HEK 293T cells co-transfected with Flag-STAT3 and HA-Smyd2b assessed as decrease in Stat3 phosphorylation at 5 to 2.5 uM for 28 hrs by Co-IP assay; format: cell-based; conditions: dose 5-2.5 µM; in short: as §3
[8] = test system: Cardiac Muscle Cell; assay: In vivo inhibition of Smyd2 KMT activity in grl5nt-/- mutant Zebrafish assessed as decrease in p-STAT3 level cardiomyocyte at 5 uM by immunostaining analysis; format: functional, cell-based; conditions: Danio rerio; in short: as §2
[9] = target: N-lysine methyltransferase SMYD2 (Homo sapiens) (UniProt Q9NRG4); assay: Inhibition of Smyd2 KMT activity in human HEK 293T cells co-transfected with Flag-STAT3 and HA-Smyd2b assessed as decrease in Stat3 methylation at 5 to 2.5 uM for 28 hrs by Co-IP assay; format: cell-based; conditions: dose 5-2.5 µM; in short: as §3
[10] = test system: Cardiac Muscle Cell; assay: In vivo inhibition of Smyd2 KMT activity in grl5nt-/- mutant Zebrafish assessed as decrease in cardiomyocyte proliferation at 5 uM by immunostaining analysis; format: functional, cell-based; conditions: Danio rerio; in short: as §1

N-lysine methyltransferase SMYD2 (Homo sapiens), sequence (Q9NRG4 whole entry): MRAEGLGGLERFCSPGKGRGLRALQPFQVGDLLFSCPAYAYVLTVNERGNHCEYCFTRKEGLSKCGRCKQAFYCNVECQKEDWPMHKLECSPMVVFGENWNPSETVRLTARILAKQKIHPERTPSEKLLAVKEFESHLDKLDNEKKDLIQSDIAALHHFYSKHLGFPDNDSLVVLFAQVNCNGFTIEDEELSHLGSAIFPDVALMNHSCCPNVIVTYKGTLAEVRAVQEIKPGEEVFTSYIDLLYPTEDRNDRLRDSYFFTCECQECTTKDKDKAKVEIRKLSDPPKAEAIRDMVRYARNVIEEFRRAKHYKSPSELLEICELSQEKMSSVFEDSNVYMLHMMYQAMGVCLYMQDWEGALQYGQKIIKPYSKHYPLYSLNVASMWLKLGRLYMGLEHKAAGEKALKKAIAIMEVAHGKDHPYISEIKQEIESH

| Compound | inhibition in vivo at 10 µM [1] [%] | inhibition [2] | inhibition [3] | inhibition [4] | inhibition [5] | inhibition in vivo at 5 µM [6] [%] | inhibition [7] | inhibition [8] | inhibition [9] | inhibition [10] |
| --- | --- | --- | --- | --- | --- | --- | --- | --- | --- | --- |
| O=C1COc2c(CCNCCN(C(=O)CCNCCc3ccc(Cl)c(Cl)c3)C3CCCCC3)ccc(O)c2N1 | 34 | Active | Active | Active | Active | – | – | – | – | – |
| Cc1cn(CCN2CCN(c3ccccc3-c3cc(C#N)cc(C(=O)NCCCN4CCCC4)c3)CC2)c2ccccc12 | – | – | – | – | – | 25 | Active | Active | Active | Active |
